Experiments:
FEPD = assay: Antiproliferative activity against FEPD by MTT assay; type: functional, Homo sapiens
Method in brief: (§1)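 MTT viability in ALCL lines cultured 48 h with or without compound at 5-100 × 10^-6 M. Viability is expressed relative to DMSO-treated control cells, set at 1.0. Values are means of triplicate cultures.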

[1] = target: cAMP-dependent protein kinase (PKA) (Homo sapiens, UniProt P22694+P17612+P22612); assay: Inhibition of PKA; type: protein assay
Method in brief: (§2)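 Each kinase's activity was measured by a method given in the Supporting Information. IC50 values are means of at least three independent experiments, with SEM never above 15%.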

[2] = target: Tyrosine-protein kinase Lyn (Rattus norvegicus, UniProt Q07014); assay: Inhibition of rat spleen Lyn; type: tissue-based; method in brief: as §2
[3] = target: T1, NPM/ALK (Nucleophosmin/ALK tyrosine kinase receptor) (Homo sapiens) (UniProt Q9UM73+P06748); assay: Antiproliferative activity against SR786 expressing NPM-ALK by MTT assay; type: functional; conditions: concentration not given here; method in brief: as §1
[4] = target: Tyrosine-protein kinase Fgr (Rattus norvegicus, UniProt Q6P6U0); assay: Inhibition of rat spleen FGR; type: tissue-based; method in brief: as §2
[5] = target: T2, Receptor-type tyrosine-protein kinase FLT3 (Homo sapiens, UniProt P36888); assay: Inhibition of FLT3; method in brief: as §2
T2 sequence (P36888 whole entry): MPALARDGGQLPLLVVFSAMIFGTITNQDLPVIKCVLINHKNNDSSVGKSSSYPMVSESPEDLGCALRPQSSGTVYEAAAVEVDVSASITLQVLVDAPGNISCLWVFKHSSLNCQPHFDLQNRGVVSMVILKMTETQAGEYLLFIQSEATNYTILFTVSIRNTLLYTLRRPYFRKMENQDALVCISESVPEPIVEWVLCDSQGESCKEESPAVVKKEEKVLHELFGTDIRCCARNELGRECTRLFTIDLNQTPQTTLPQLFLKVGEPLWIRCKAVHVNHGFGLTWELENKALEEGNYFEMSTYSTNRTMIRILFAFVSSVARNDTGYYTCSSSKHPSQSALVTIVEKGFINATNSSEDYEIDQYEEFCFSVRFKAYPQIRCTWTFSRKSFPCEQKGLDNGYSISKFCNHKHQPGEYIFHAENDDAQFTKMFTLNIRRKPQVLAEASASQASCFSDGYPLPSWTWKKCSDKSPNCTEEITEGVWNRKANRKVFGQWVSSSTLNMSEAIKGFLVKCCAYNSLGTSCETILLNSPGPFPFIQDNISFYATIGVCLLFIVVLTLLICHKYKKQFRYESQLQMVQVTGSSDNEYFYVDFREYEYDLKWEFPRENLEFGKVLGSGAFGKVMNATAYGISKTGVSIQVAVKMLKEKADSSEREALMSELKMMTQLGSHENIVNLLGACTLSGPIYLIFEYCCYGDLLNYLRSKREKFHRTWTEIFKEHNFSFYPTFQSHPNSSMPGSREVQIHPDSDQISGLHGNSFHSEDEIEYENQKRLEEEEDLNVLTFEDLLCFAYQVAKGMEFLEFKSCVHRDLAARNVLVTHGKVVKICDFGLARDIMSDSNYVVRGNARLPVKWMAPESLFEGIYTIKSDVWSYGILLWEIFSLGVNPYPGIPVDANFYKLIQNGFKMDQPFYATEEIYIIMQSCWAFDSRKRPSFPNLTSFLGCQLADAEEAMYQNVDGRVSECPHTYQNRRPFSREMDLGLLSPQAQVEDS

[6] = Inhibition of rat liver CK2; method in brief: as §2
[7] = target: Dual specificity tyrosine-phosphorylation-regulated kinase 1A (Homo sapiens, UniProt Q13627); assay: Inhibition of human recombinant DYRK1a; method in brief: as §2
[8] = target: Glycogen synthase kinase-3 beta (Homo sapiens, UniProt P49841); assay: Inhibition of human recombinant GSK3-beta; method in brief: as §2
[9] = target: T1, NPM/ALK (Nucleophosmin/ALK tyrosine kinase receptor) (Homo sapiens); assay: Antiproliferative activity against KARPAS299 expressing NPM-ALK by MTT assay; type: functional; conditions: concentration not given here; method in brief: as §1
[10] = target: Proto-oncogene tyrosine-protein kinase receptor Ret (Homo sapiens, UniProt P07949); assay: Inhibition of RET; method in brief: as §2
[11] = target: Tyrosine-protein kinase CSK (Rattus norvegicus, UniProt P32577); assay: Inhibition of rat spleen CSK; type: tissue-based; method in brief: as §2
[12] = target: T1, NPM/ALK (Nucleophosmin/ALK tyrosine kinase receptor) (Homo sapiens); assay: Antiproliferative activity against SUDHL1 expressing NPM-ALK by MTT assay; type: functional; conditions: concentration not given here; method in brief: as §1
[13] = Inhibition of rat liver CK1; method in brief: as §2
[14] = target: Tyrosine-protein kinase SYK (Rattus norvegicus, UniProt Q64725); assay: Inhibition of rat spleen SYK; type: tissue-based; method in brief: as §2
[15] = target: NPM/ALK (Nucleophosmin/ALK tyrosine kinase receptor) (Homo sapiens, UniProt Q9UM73); assay: Inhibition of NPM-ALK; type: protein assay; method in brief: as §2

T1 sequence (P06748 whole entry partner): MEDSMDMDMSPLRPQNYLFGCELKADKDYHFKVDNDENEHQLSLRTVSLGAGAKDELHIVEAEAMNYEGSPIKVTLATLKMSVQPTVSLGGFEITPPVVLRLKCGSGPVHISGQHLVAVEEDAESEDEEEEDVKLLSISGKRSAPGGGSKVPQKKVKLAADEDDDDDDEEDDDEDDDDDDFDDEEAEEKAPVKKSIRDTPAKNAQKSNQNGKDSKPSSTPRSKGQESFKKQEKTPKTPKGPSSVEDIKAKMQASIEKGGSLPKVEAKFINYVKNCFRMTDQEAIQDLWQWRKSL
T1 sequence (Q9UM73 19-1620 limits assumed): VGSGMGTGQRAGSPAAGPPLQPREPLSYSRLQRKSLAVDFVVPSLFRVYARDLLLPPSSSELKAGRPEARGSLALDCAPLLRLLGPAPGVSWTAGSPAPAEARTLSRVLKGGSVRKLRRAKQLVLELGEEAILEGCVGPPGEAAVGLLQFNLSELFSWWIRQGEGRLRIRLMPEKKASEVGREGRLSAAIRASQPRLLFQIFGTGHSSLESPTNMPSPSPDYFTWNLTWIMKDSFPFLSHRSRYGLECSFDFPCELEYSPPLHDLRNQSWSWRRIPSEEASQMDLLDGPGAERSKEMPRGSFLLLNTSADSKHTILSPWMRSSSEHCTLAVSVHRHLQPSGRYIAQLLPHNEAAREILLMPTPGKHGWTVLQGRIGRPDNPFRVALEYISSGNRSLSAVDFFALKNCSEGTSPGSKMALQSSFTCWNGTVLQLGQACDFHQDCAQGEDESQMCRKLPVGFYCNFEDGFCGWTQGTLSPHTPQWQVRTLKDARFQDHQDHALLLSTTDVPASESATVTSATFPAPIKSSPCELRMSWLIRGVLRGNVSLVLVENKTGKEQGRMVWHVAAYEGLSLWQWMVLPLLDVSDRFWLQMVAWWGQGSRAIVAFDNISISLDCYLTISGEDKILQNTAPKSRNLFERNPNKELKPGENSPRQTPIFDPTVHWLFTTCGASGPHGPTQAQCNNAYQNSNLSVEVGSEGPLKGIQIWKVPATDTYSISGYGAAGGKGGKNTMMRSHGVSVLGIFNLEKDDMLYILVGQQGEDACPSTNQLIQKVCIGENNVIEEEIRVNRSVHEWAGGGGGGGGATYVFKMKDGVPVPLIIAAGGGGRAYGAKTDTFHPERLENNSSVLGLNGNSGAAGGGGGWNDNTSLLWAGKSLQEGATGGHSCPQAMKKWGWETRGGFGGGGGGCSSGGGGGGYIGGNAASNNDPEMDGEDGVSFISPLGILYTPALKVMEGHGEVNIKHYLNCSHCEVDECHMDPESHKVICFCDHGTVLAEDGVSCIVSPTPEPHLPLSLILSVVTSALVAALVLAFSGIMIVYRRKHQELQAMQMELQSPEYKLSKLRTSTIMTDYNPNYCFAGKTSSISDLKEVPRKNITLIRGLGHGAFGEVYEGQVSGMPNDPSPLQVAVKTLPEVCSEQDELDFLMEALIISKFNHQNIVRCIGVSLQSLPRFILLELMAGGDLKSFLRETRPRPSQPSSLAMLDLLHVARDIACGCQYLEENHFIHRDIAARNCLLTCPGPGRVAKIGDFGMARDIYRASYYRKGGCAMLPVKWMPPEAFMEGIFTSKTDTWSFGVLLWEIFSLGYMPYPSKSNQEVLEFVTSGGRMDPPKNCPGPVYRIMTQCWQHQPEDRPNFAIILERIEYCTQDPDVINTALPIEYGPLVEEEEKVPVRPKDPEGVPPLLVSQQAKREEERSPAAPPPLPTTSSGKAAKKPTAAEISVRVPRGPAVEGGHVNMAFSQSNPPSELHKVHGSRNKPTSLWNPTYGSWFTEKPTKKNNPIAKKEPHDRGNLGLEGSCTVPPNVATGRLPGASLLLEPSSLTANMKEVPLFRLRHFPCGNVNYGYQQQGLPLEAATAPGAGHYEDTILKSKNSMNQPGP
Chain of Tyrosine-protein kinase Lyn (Q07014 whole entry): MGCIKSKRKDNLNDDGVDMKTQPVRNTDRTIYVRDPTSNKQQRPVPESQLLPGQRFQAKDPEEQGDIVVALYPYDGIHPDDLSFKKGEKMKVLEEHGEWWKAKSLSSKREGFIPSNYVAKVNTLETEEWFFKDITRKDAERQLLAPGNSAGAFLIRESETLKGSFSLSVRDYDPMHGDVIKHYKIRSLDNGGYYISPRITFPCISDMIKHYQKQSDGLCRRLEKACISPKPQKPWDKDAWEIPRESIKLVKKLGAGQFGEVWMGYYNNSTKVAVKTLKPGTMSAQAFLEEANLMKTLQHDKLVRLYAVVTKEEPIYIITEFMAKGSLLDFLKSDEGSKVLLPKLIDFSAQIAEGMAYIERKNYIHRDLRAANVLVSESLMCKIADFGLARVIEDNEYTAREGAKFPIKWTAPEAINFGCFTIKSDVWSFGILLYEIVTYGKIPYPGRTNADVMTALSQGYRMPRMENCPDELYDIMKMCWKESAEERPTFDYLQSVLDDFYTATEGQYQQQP
Chain of Proto-oncogene tyrosine-protein kinase receptor Ret (P07949 whole entry): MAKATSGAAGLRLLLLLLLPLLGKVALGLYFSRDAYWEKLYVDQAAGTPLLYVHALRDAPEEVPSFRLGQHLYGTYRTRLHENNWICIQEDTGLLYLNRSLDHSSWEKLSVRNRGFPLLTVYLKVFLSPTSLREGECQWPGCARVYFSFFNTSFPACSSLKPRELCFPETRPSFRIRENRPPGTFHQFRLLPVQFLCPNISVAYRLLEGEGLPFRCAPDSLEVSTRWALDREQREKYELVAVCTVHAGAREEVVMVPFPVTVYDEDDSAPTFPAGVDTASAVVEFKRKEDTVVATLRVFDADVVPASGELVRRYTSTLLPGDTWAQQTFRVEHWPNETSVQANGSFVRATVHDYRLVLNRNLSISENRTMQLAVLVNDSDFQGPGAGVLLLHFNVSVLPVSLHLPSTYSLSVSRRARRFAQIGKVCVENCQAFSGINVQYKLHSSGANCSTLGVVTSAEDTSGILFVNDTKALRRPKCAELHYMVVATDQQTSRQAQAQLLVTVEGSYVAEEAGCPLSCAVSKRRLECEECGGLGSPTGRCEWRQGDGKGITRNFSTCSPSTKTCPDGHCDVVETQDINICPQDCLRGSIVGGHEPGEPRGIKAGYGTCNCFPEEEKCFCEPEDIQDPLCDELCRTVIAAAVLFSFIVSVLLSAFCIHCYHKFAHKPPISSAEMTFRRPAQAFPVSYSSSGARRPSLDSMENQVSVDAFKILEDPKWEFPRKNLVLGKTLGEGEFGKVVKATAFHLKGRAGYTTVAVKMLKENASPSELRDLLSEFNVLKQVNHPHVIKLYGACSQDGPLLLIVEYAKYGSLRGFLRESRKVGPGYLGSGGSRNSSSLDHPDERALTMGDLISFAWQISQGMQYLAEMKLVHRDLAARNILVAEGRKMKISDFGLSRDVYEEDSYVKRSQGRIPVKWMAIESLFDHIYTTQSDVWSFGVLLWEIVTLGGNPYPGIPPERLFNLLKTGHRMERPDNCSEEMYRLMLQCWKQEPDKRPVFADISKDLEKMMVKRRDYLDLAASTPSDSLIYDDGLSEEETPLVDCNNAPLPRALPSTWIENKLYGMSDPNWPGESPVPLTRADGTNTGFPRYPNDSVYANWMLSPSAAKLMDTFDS
Chain of Tyrosine-protein kinase SYK (Q64725 whole entry): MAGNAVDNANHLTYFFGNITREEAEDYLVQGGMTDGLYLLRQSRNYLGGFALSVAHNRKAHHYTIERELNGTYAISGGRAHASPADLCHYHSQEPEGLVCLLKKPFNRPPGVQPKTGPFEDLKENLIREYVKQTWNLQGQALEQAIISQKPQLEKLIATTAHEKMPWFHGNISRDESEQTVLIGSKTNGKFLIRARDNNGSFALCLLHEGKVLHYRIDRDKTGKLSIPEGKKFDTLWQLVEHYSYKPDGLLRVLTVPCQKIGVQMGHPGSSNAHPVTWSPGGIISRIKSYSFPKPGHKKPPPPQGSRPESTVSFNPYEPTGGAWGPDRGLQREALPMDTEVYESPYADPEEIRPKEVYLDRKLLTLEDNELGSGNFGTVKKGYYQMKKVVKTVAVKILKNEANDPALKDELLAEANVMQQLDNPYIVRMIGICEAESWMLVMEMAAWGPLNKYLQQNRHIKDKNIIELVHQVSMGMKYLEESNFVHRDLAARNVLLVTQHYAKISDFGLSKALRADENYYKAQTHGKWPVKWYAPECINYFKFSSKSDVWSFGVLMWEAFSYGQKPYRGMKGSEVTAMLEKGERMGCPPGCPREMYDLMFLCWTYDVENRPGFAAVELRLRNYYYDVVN
Chain of Tyrosine-protein kinase Fgr (Q6P6U0 whole entry): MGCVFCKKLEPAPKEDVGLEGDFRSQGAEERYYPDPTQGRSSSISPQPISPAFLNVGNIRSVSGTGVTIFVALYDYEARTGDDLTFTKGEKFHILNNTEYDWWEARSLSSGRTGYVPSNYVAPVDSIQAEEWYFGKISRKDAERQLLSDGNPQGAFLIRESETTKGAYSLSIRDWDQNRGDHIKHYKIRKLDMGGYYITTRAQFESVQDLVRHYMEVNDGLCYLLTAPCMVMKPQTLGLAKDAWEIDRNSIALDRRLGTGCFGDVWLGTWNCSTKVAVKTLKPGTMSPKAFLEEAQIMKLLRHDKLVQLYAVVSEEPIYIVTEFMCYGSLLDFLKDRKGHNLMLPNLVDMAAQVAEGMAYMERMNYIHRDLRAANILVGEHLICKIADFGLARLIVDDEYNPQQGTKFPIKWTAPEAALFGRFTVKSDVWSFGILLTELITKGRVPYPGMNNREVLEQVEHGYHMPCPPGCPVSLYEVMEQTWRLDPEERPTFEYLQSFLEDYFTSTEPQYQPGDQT

IC50 [1]: 3.5 µM
IC50 [2]: 2900 nM
inhibition [3]: 40%
IC50 [4]: 9.4 µM
IC50 [5]: > 40 µM
IC50 [6]: 40 nM
Ki [6]: 20 nM
IC50 [7]: > 40 µM
IC50 [8]: 7.5 µM
inhibition [9]: 60%
IC50 [10]: > 40 µM
IC50 [11]: > 40 µM
inhibition [12]: 85%
IC50 [13]: 13 µM
IC50 [14]: 4.3 µM
IC50 [15]: > 40 µM
SMILES: O=c1oc2c(O)c(O)cc3c(=O)oc4c(O)c(O)cc1c4c23 [ELLAGIC ACID]
Inhibition (FEPD): 70%

From ChEMBL document CHEMBL1146093, “Identification of ellagic acid as potent inhibitor of protein kinase CK2: a successful example of a virtual screening application” (J Med Chem, 2006)
